Published values pooled from the literature.
Compare with care: the assays were run in different laboratories.
Medium: plasma

SMILES | system | conditions | endpoint | result
C[C@@H](O)[C@@H]1NC(=O)CNC(=O)[C@H](Cc2c[nH]cn2)NC(=O)[C@H](Cc2c[nH]c3ccccc23)NC(=O)[C@H](CC(N)=O)NC(=O)CNC(=O)C[C@@H](C(=O)N[C@@H](Cc2c[nH]c3ccccc23)C(=O)N[C@@H](Cc2ccccc2)C(=O)N[C@@H](Cc2ccccc2)C(=O)N[C@@H](CC(N)=O)C(=O)N[C@@H](Cc2ccc(O)cc2)C(=O)N[C@@H](Cc2ccc(O)cc2)C(=O)N[C@@H](Cc2c[nH]c3ccccc23)C(=O)O)NC(=O)[C@@H]2CCCN2C(=O)[C@H](CO)NC1=O | mouse | intravenous, 3 mg/kg | clearance | 1.34 mL/min/kg
CC(C)[C@]12O[C@H]1[C@@H]1O[C@]13[C@]1(O[C@H]1C[C@H]1C4=C(CC[C@@]13C)C(=O)OC4)[C@@H]2O | SCID mouse | intravenous, 0.6 mg/kg | clearance | 20.5 mL/min/kg
CC(C)=CCC[C@](C)(O[C@@H]1O[C@H](CO)[C@@H](O)[C@H](O)[C@H]1O)[C@H]1CC[C@]2(C)[C@@H]1[C@H](O)C[C@@H]1[C@@]3(C)CC[C@H](O)C(C)(C)[C@@H]3CC[C@]12C | mouse | intravenous, 2 mg/kg | clearance | 0.46 L/h
N=C(N)NCCC[C@H](NC(=O)[C@H](Cc1ccccc1)NC(=O)[C@H](CCC(N)=O)NC(=O)OCc1ccccc1)C(=O)c1nccs1 | female C57BL/6 mouse | intravenous, 5 mg/kg | clearance | 70.2 mL/min/kg
CC[C@H](C)[C@H](NC(=O)[C@H](Cc1ccccc1)NC(=O)[C@H](CCC(=O)O)NC(=O)[C@H](CCCCN)NC(=O)[C@H](C)NC(=O)[C@H](C)NC(=O)[C@H](CCC(N)=O)NC(=O)CNC(=O)[C@H](CCC(=O)O)NC(=O)[C@H](CC(C)C)NC(=O)[C@H](Cc1ccc(O)cc1)NC(=O)[C@H](CO)NC(=O)[C@H](CO)NC(=O)[C@@H](NC(=O)[C@H](CC(=O)O)NC(=O)[C@H](CO)NC(=O)[C@@H](NC(=O)[C@H](Cc1ccccc1)NC(=O)[C@@H](NC(=O)CNC(=O)[C@H](CCC(=O)O)NC(=O)[C@H](C)NC(=O)N(N)Cc1c[nH]cn1)[C@@H](C)O)[C@@H](C)O)C(C)C)C(=O)N[C@@H](C)C(=O)N[C@@H](Cc1c[nH]c2ccccc12)C(=O)N[C@@H](CC(C)C)C(=O)N[C@H](C(=O)N[C@@H](CCCNC(=N)N)C(=O)NCC(=O)N[C@@H](CCCNC(=N)N)C(=O)NCC(=O)O)C(C)C | male CD-1 mouse | intravenous, 1 mg/kg, single dose | C0 | 37700 ng/mL
CC(=O)c1c(C)c2cnc(Nc3ccc(C4CCN(CCS(C)(=O)=O)CC4)cn3)nc2n(C2CCCC2)c1=O | male beagle dog | oral, 6 mg/kg, multiple doses | Cmax | 98.5 ng/mL
CC[C@H](C)CCCCC(=O)N[C@@H](CCN)C(=O)N[C@H](C(=O)N[C@@H](CCN)C(=O)N[C@H]1CCNC(=O)[C@H]([C@@H](C)O)NC(=O)[C@H](CCN)NC(=O)[C@H](CCN)NC(=O)[C@H](CC(C)C)NC(=O)[C@@H](CC(C)C)NC(=O)[C@H](CCN)NC1=O)[C@@H](C)O | male Sprague-Dawley rat | subcutaneous, 10 mg/kg | Tmax | 2.67 h
CC[C@H](C)[C@@H]1NC(=O)[C@@H]2CCCN2C(=O)[C@H](CC(C)C)NC(=O)[C@H](CC(C)C)NC(=O)CNC(=O)[C@@H](NC(=O)[C@@H](NC(=O)[C@H](CC(=O)O)NC(=O)CNC(=O)[C@@H](NC(=O)[C@H](C)NC(=O)CNC(=O)[C@H](CCCCN)NC(=O)[C@H](CC(C)C)NC(=O)[C@H](CC(C)C)NC(=O)[C@H](CCCCN)NC(=O)CNC(=O)[C@@H](NC(=O)[C@@H](N)CC(C)C)C(C)C)C(C)C)C(C)C)CSSC[C@@H](C(=O)O)NC1=O | female C57BL/6 mouse | intravenous, 10 mg/kg, single dose | C0 | 3190 ng/mL
